In series [1] the target is T1, PI3-kinase p110-alpha/p85-alpha (Homo sapiens) (UniProt P27986+P42336). The experiment in a line: Inhibition of human PI3K p110alpha/p85alpha at 10 uM using PIP2 as substrate incubated for 10 mins followed by ATP addition and measured after 30 mins in presence of 10 uM ATP by HTRF assay. The series is classed as protein-complex assay. For orientation: Time-resolved FRET reads energy transfer from a long-lived donor to a nearby acceptor.

The target of series [2] is T2, Serine/threonine-protein kinase mTOR (Homo sapiens, UniProt P42345). The experiment in a line: Inhibition of human mTOR at 10 uM using 4EBP1 as substrate after 120 mins by [gamma-33P]-ATP assay. A digest of the protocol: (§1)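 Single-point kinase screen by HotSpot radioisotope filter binding assay; compound at 10 μM with 10 μM ATP, reported as percent inhibition of PI3Kα and mTOR.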

Series [3] in a line: Kinetic aqueous solubility of compound in 2% DMSO/Phosphate buffer saline incubated for 90 mins under shaking condition by. Type of series: physicochemical. As to conditions: 2% DMSO/phosphate buffered saline, read-out: Kinetic_solubility. The gist of the method: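 Maximum kinetic aqueous solubility measured in 2% DMSO/phosphate-buffered saline, pH 7.4.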
Series [4] in a line: Half life in CD1 mouse liver microsomes at 1 uM incubated for 60 mins under shaking condition by LC-MS/MS analysis. Type of series: ADME, Microsome. The gist of the method: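 Metabolic stability in mouse liver microsomes with test compound at 1 μM; result expressed as t1/2 (min).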
Series [5] deals with T1, PI3-kinase p110-alpha/p85-alpha (Homo sapiens). In words: Inhibition of human PI3K p110alpha/p85alpha at 10 uM using PIP2 as substrate incubated for 10 mins followed by ATP addition and measured after 30 mins in presence of 10 uM ATP by HTRF assay relative to control. Type of series: protein-complex assay.
For series [6], the target named is T2, Serine/threonine-protein kinase mTOR. In words: Inhibition of human mTOR at 10 uM using 4EBP1 as substrate after 120 mins by [gamma-33P]-ATP assay relative to control. The gist of the method: as §1
For series [7], the target named is PI3-kinase p110-alpha/p85-alpha (Homo sapiens, UniProt P42336). The experiment in a line: Inhibition of human PI3K p110alpha/p85alpha using PIP2 as substrate incubated for 10 mins followed by ATP addition and measured after 30 mins in presence of 10 uM ATP by HTRF assay. The series is classed as protein-complex assay.
Series [8] deals with T2, Serine/threonine-protein kinase mTOR. In words: Inhibition of human mTOR using 4EBP1 as substrate after 120 mins by [gamma-33P]-ATP assay.
For series [9] the target is unchanged. The experiment in a line: Inhibition of mTOR in human MCF7 cells assessed as reduction in phosphorylated 4EBP level after 4 hrs by Western blot analysis. Type of series: cell-based. As to conditions: dose nM 62.5-125, time 4.0 hrs. A digest of the protocol: (§2)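 MCF7 cells treated for 4 h at 62.5 and 125 nM; lysates probed by Western blot for phospho-AKT(473), phospho-4EBP and phospho-P70S6.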
(In general: In western blotting, separated proteins are transferred to a membrane and probed.)

The target is the same in series [10]. The experiment in a line: Inhibition of mTOR in human MCF7 cells assessed as reduction in phosphorylated P70S6K level after 4 hrs by Western blot analysis. Type of series: cell-based. As to conditions: dose nM 62.5-125, time 4.0 hrs. The gist of the method:
as §2

For series [11], the system named is MCF7. The experiment in a line: Inhibition of PI3K in human MCF7 cells assessed as reduction in AKT phosphorylation at 473 residue after 4 hrs by Western blot analysis. The note with it: dose nM 62.5-125, time 4.0 hrs. The series is classed as cell-based. A digest of the protocol: as §2
Series [12] is described as follows: Cytotoxicity against human primary fibroblasts assessed as cell viability at 10 uM after 48 hrs by celltiter-glo 2D luminescent assay relative to control. Type of series: cell-based, Fibroblast. The note with it: read-out: Activity. A digest of the protocol:
(§3)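 2D CellTiter-Glo luminescent viability screen, single 10 μM compound concentration, in MDA-MB-468, MDA-MB-231 and MCF7 breast cancer cells and in normal human dermal fibroblasts; output reported as percent of viable cells.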
(In general: In ATP-based viability assays light output follows the ATP content of the culture.)

The test system of the next series is MDA-MB-231. The experiment in a line: Antiproliferative activity against human MDA-MB-231 cells assessed as cell viability at 10 uM after 48 hrs by celltiter-glo 2D luminescent assay relative to control. The series is classed as functional. The note with it: read-out: Activity. A digest of the protocol: as §3
In a further series the test system is MDA-MB-468. In words: Antiproliferative activity against human MDA-MB-468 cells assessed as cell viability at 10 uM after 48 hrs by celltiter-glo 2D luminescent assay relative to control. The series is classed as functional. As to conditions: read-out: Activity. The gist of the method:
as §3

Series [13] concerns MCF7. The experiment in a line: Antiproliferative activity against human MCF7 cells assessed as cell viability at 10 uM after 48 hrs by celltiter-glo 2D luminescent assay relative to control. The note with it: read-out: Activity. Type of series: functional. The gist of the method:
as §3

Series [14] relates to MCF7. The experiment in a line: Antiproliferative activity against human MCF7 cells assessed as reduction in cell viability after 48 hrs by celltiter-glo 3D luminescent assay. The series is classed as functional, cell-based. As to conditions: MCF7, 48 h. The gist of the method:
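MCF7 cells grown in 3D culture, viability read by CellTiter-Glo 3D luminescence; dose–response curves run up to 15 μM to derive IC50.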

The text below walks through data of ChEMBL document CHEMBL4725466, “Discovery and SAR of Novel Disubstituted Quinazolines as Dual PI3Kalpha/mTOR Inhibitors Targeting Breast Cancer” (ACS Med Chem Lett, 2020).

In brackets after ≈: the same amount, converted by molar mass. Activity calls are given as the source filed them. The calls are words filed in the database; no cut-off is given here.

PI3-kinase p110-alpha/p85-alpha, sequence (P27986 whole entry): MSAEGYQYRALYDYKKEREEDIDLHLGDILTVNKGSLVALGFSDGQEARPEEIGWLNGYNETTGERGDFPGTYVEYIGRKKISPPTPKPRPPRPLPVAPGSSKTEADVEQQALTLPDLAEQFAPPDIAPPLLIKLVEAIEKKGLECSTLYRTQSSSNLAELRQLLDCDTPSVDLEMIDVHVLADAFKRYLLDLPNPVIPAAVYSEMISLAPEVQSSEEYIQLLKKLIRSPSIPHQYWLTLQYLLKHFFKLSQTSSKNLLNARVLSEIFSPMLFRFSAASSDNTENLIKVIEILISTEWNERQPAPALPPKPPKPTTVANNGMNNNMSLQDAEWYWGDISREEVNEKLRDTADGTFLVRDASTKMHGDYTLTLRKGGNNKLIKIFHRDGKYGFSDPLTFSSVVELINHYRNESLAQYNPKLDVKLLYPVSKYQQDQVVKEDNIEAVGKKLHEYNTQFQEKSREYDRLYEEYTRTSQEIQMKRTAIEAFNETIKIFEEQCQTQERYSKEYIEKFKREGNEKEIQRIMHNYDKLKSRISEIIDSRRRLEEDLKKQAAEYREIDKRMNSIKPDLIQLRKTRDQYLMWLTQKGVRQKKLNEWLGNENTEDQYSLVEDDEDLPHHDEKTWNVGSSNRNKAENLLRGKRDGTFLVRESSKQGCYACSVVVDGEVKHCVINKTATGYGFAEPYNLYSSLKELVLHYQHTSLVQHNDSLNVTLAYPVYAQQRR
PI3-kinase p110-alpha/p85-alpha, sequence (P42336 whole entry): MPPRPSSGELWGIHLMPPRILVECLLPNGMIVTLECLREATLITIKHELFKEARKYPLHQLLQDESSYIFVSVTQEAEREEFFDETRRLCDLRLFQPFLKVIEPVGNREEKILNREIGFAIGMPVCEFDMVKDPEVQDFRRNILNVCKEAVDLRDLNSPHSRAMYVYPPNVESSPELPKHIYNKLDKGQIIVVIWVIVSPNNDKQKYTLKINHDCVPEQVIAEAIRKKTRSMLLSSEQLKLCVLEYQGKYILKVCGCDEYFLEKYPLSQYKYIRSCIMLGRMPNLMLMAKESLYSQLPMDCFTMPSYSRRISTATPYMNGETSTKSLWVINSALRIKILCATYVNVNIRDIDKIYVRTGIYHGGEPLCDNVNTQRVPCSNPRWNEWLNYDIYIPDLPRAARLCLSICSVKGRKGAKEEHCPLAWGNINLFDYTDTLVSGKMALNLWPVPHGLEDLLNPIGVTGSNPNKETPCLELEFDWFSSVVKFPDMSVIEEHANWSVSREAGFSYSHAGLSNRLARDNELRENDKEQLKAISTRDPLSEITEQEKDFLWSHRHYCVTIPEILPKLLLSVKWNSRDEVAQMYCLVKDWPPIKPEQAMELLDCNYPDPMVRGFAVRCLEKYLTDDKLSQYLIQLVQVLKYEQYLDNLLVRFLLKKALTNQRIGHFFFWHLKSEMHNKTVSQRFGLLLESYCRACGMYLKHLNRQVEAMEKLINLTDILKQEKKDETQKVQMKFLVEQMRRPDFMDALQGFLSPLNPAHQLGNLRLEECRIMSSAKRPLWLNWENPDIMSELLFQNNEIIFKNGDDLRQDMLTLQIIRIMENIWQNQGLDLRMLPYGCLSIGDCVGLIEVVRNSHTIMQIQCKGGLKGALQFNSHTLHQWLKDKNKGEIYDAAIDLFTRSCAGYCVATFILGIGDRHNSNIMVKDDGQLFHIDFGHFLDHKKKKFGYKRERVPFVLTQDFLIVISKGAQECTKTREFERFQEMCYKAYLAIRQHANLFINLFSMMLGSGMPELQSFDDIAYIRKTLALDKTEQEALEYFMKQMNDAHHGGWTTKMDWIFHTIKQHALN

For `CCOC(=O)c1ccc(NC(=O)Nc2ccc(-c3nc(N4CCOCC4)c4ccccc4n3)cc2)cc1`, the inhibition result in series [1] and in series [2] was “Active” in each case. Besides, in series [3], the solubility kinetic at 1.5 h is below 2 µM. The half-life – broadly, how long it takes for the measured level to halve – at 1 µM in series [4] was 30.5 min. The inhibition – broadly, the drop in the measured response relative to a control, in per cent – in series [5] stood at 73%; in series [6], 81%.

Consider `O=C(Nc1ccc(-c2nc(N3CCOCC3)c3ccccc3n2)cc1)Nc1ccc(S(=O)(=O)Nc2ncccn2)cc1`, for which the inhibition result in series [1] and in series [2] was “Active” each time. Also, the solubility kinetic at 1.5 h in series [3] was 13.6 µM (≈ 7.92 µg/mL). In [4], the half-life at 1 µM was above 60 min. The inhibition in series [5] came to 83%.

For the compound `CCC(=O)c1ccc(NC(=O)Nc2ccc(-c3nc(N4CCOCC4)c4ccccc4n3)cc2)cc1`, the inhibition entry in [1] and in series [2] was “Active” in each case. Besides, in [3], the solubility kinetic at 1.5 h was found to be 4 µM (≈ 1.93 µg/mL). Also, in series [4], the half-life at 1 µM is above 60 min. The inhibition in series [5] came out at 77%; in series [6], 73%.

`O=C(Nc1ccc(-c2nc(N3CCOCC3)c3ccccc3n2)cc1)Nc1ccc(S(=O)(=O)Nc2ccccc2)cc1`: the inhibition result in [1] and in series [2] was “Active” throughout. Moreover, the solubility kinetic at 1.5 h in [3] was below 2 µM. Also, the half-life at 1 µM in [4] amounted to 23.5 min. Besides, the inhibition turned out to be 63% in [5] and 75% in [6].

Regarding `O=C(Nc1ccc(-c2nc(N3CCOCC3)c3ccccc3n2)cc1)Nc1ccc(S(=O)(=O)Nc2ccccn2)cc1`, the inhibition result in series [1] and in [2] was “Active” in each case. The solubility kinetic at 1.5 h in series [3] was below 2 µM. This compound gave a half-life at 1 µM in [4] of 37.8 min. Also, the inhibition in series [5] was found to be 84%.

Consider `O=C(Nc1ccc(-c2nc(N3CCOCC3)c3ccccc3n2)cc1)Nc1ccc(S(=O)(=O)Nc2ccc(F)cc2)cc1`, for which the inhibition result in series [1] and in [2] was “Active” throughout. The solubility kinetic at 1.5 h in [3] was below 2 µM. The compound further yielded a half-life at 1 µM in [4] above 60 min. Moreover, the results for the inhibition in series [5] and in series [6] were 54% and 60%, respectively.

Consider `O=S(=O)(Nc1nccs1)c1ccc(Nc2nc(N3CCOCC3)c3ccccc3n2)cc1`, for which the inhibition result in series [1] and in series [2] was “Active” throughout. The IC50 (in general, the midpoint of a concentration-inhibition curve) worked out at 6.9 µM in series [7] and 11.4 µM in series [8]. Further, in series [3], the solubility kinetic at 1.5 h was found to be 42.6 µM (≈ 20 µg/mL). Further, the half-life at 1 µM in series [4] turned out to be 52 min.

As for `CC(=O)Nc1ccc(NC(=O)Nc2ccc(-c3nc(N4CCOCC4)c4ccccc4n3)cc2)cc1`, the inhibition result in series [1] and in series [2] was “Active” in each case. Further, the half-maximal inhibitory concentration (IC50) in series [7] was 0.0007 µM; in the series on MCF7 [14], 0.2 µM. Moreover, the solubility kinetic at 1.5 h in [3] was below 2 µM. In addition, the half-life at 1 µM in series [4] is above 60 min. Besides, the inhibition result (in series [9]; in series [10]; with MCF7 [11]) was “Dose-dependent effect” in each case. Besides, in series [12], the viability at 48 h, 10 µM was 71%. The viability at 10 µM is 69% in the series with MDA-MB-231, 50% with MDA-MB-468 and 29% with MCF7 [13].

With `O=C(Nc1ccc(-c2nc(N3CCOCC3)c3ccccc3n2)cc1)Nc1ccc(S(=O)(=O)Nc2ccc(F)cc2F)cc1`, the inhibition entry in series [1] and in series [2] was “Active” in each case. In addition, the solubility kinetic at 1.5 h in [3] was determined as 4.3 µM (≈ 2.65 µg/mL). This compound also came in with a half-life at 1 µM in series [4] above 60 min. Besides, the inhibition stood at 56% in series [5] and 70% in series [6].
